How the values were obtained:
Rattus norvegicus [1] = assay: Agonist activity at 5HT3 receptor in Sprague-Dawley rat assessed as induction of bradycardia at 50 ug/kg, iv measured after 5 to 30 mins post-treatment by von Bezold-Jarisch reflex test; type: functional
Summary of the method: (§1)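 Urethane-anesthetized rats, compound given iv. Agonism was scored as the compound itself evoking the von Bezold-Jarisch reflex (bradycardia). Antagonism was tested by giving the compound iv 5, 15 or 30 min before phenylbiguanide (PBG) and scoring the reduction of PBG-evoked bradycardia. ED50 is the dose giving half of the maximal bradycardia evoked by the same compound.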

Rattus norvegicus [2] = assay: Antagonist activity at 5HT3 receptor in Sprague-Dawley rat assessed as inhibition of 1-phenylbiguanide-induced bradycardia at 10 ug/kg, iv administered 5 mins before 1-phenylbiguanide challenge measured after 5 to 30 mins post-treatment by von Bezold-Jarisch reflex test; type: functional; design: scale not given: the % may be the effect or the level left; summary of the method: as §1
Rattus norvegicus [3] = assay: Antagonist activity at 5HT3 receptor in Sprague-Dawley rat assessed as inhibition of 1-phenylbiguanide-induced bradycardia at 50 ug/kg, iv administered 5 mins before 1-phenylbiguanide challenge measured after 5 to 30 mins post-treatment by von Bezold-Jarisch reflex test; type: functional; design: scale not given: the % may be the effect or the level left; summary of the method: as §1
Rattus norvegicus [4] = assay: Agonist activity at 5HT3 receptor in iv dosed Sprague-Dawley rat assessed as induction of bradycardia measured after 5 to 30 mins post-treatment by von Bezold-Jarisch reflex test; type: functional; summary of the method: as §1
Rattus norvegicus [5] = assay: Antagonist activity at 5HT3 receptor in iv dosed Sprague-Dawley rat assessed as inhibition of 1-phenylbiguanide-induced bradycardia administered 5 mins before 1-phenylbiguanide challenge measured after 5 to 30 mins post-treatment by von Bezold-Jarisch reflex test; type: functional; summary of the method: as §1
[6] = target: T1, 5-hydroxytryptamine receptor 3A (Rattus norvegicus, UniProt P35563); assay: Displacement of [3H]LY278584 from 5HT3 receptor in rat cortical homogenate
T1 sequence (P35563 whole entry): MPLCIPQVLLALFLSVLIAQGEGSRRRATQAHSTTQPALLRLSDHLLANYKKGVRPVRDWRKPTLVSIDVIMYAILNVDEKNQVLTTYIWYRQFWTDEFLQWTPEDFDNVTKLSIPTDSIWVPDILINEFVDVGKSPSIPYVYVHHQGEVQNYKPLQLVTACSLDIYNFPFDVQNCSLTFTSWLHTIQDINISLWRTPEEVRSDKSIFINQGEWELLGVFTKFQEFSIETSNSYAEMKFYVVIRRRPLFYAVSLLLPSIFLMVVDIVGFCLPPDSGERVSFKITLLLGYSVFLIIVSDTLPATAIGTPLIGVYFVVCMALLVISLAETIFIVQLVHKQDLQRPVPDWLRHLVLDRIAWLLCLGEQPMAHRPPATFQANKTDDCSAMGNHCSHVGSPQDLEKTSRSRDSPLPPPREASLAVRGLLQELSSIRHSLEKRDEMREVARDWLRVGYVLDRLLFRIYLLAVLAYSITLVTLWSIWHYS
Summary of the method: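 Rat cortical homogenate, competition against [3H]LY278584 binding. Ki is the concentration giving half-maximal inhibition of binding, as the mean ± S.E.M. of three determinations.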

Rattus norvegicus [7] = assay: Agonist activity at 5HT3 receptor in Sprague-Dawley rat assessed as induction of bradycardia at 10 ug/kg, iv measured after 5 to 30 mins post-treatment by von Bezold-Jarisch reflex test; type: functional; summary of the method: as §1
[8] = target: T2, 5-hydroxytryptamine receptor 3A (Cavia porcellus, UniProt O70212); assay: Antagonist activity at 5HT3 receptor in spontaneously beating guinea pig right atrium assessed as inhibition of serotonin-induced maximum response by noncompetitive binding assay; type: tissue-based, Cardiac atrium; conditions: read-out: IC50
T2 sequence (O70212 whole entry): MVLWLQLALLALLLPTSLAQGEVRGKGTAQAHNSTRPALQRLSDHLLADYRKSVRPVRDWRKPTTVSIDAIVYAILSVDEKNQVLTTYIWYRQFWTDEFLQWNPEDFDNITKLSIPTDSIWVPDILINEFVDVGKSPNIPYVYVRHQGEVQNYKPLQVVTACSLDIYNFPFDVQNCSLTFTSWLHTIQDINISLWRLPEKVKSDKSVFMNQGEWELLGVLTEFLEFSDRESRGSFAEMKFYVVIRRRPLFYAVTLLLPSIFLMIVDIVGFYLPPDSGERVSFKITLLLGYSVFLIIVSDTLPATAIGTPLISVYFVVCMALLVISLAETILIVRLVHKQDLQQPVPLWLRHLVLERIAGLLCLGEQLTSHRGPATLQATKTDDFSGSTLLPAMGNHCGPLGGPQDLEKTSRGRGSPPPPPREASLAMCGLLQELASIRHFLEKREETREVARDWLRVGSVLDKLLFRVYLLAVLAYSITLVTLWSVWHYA
Summary of the method: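 Spontaneously beating guinea pig right atria, exposed 30 min to test compound at 10 μM, followed by cumulative 5-HT log concentration-response curves versus control. Mean ± SEM of five to seven observations.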

D(2) dopamine receptor = D(2) dopamine receptor (Rattus norvegicus, UniProt P61169); assay: Displacement of [3H]spiperone from dopamine D2 receptor in rat striatum
D(2) dopamine receptor, sequence (P61169 whole entry): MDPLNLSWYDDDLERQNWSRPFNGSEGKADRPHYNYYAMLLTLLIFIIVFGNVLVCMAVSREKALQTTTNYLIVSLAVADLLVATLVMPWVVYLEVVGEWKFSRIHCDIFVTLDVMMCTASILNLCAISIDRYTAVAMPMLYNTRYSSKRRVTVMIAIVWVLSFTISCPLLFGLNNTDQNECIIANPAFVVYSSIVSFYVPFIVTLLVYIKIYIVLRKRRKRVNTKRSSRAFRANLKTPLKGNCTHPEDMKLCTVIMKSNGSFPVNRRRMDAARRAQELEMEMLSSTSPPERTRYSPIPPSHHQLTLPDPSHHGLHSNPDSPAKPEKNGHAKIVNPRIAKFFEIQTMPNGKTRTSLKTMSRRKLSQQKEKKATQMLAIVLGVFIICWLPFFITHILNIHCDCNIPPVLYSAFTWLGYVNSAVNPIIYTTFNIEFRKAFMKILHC

[9] = target: T3, Alpha-2A adrenergic receptor (Rattus norvegicus, UniProt P22909); assay: Displacement of [3H]RX821002 from adrenergic alpha2 receptor in rat cortex
T3 sequence (P22909 whole entry): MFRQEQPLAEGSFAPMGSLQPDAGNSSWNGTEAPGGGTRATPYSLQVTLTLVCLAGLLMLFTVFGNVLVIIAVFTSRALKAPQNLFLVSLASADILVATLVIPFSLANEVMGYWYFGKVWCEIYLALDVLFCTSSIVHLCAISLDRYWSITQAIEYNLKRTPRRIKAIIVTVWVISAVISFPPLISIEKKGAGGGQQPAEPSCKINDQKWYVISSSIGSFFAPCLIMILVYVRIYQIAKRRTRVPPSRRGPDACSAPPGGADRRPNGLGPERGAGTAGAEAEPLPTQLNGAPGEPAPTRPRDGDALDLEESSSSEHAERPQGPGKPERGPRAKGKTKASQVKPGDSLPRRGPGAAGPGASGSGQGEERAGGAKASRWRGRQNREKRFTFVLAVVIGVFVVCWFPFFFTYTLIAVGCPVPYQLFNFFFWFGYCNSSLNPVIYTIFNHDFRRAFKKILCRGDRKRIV

[10] = target: T4, 5-hydroxytryptamine receptor 1A (Rattus norvegicus, UniProt P19327); assay: Displacement of [3H]8-OHDPAT from 5HT1A receptor in rat hippocampus; type: tissue-based
T4 sequence (P19327 whole entry): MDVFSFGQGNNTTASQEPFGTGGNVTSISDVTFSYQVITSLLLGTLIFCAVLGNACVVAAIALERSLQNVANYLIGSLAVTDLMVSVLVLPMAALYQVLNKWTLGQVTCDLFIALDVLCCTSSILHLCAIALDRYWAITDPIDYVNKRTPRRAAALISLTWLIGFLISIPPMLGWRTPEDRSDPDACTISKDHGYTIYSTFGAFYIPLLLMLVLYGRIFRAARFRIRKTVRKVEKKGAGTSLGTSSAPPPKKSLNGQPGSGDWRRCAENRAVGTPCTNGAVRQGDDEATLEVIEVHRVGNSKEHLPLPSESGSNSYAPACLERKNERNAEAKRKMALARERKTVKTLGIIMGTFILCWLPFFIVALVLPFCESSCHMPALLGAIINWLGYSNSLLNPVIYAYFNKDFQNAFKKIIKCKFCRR

D(1A) dopamine receptor = D(1A) dopamine receptor (Rattus norvegicus, UniProt P18901); assay: Displacement of [3H]SCH-23390 from dopamine D1 receptor in rat striatum
D(1A) dopamine receptor, sequence (P18901 whole entry): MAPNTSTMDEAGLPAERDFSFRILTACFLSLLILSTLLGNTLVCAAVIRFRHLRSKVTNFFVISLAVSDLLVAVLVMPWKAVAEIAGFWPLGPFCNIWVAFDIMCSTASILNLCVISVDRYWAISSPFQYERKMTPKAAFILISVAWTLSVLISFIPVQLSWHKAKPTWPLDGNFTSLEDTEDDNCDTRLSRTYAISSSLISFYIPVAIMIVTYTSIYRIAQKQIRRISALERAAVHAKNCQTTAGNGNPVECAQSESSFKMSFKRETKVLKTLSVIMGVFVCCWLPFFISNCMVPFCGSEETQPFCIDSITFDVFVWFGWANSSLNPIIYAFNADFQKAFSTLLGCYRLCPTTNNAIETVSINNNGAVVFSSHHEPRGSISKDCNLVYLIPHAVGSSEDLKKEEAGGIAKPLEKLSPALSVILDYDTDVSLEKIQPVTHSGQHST

[11] = target: 5-hydroxytryptamine receptor 2A (Rattus norvegicus, UniProt P14842); assay: Displacement of [3H]ketanserin from 5HT2A receptor in rat cortex
5-hydroxytryptamine receptor 2A, sequence (P14842 whole entry): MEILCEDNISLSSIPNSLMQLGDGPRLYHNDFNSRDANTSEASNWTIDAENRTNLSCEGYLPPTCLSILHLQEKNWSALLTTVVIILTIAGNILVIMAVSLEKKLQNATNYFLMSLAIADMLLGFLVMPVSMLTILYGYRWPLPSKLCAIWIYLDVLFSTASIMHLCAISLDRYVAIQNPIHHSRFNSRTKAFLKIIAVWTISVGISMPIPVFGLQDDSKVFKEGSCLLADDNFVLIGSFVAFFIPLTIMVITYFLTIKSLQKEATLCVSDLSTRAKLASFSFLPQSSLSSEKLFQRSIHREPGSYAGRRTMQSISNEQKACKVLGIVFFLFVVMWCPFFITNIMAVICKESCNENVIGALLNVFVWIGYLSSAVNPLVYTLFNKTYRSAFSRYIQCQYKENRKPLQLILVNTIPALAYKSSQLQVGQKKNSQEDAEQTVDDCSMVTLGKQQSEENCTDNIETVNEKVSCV

In the case of `Oc1ccc2c(c1)nc(N1CCN(Cc3c[nH]cn3)CC1)c1cccn12`, the Activity (Rattus norvegicus [1]) is reported as 50%, the Activity (Rattus norvegicus [2]) is reported as 62% and the Activity (Rattus norvegicus [3]) is reported as 90%. It also gave an ED50 (Rattus norvegicus [4]) of 0.028 mg/kg, an ID50 (Rattus norvegicus [5]) of 6.5 µg/kg and a Ki ([6]; read-out: Ki) of 2.25 nM. The Activity (Rattus norvegicus [7]) was 45% and the IC50 [8] was 2630 nM.

`Cc1cccc2nc(N3CCN(C)CC3)c3cccn3c12` showed a Ki ([6]; read-out: Ki) of 0.79 nM.

`Cc1cccc2nc(N3CCN(Cc4cnc[nH]4)CC3)c3cccn3c12` was tested, and the Ki (D(2) dopamine receptor) was over 10 µM, the Ki [9] was over 10 µM and the Ki [10] was over 10 µM. It also gave a Ki (D(1A) dopamine receptor) of over 10 µM, a Ki ([6]; read-out: Ki) of 0.49 nM and a Ki [11] of 9.81 µM.

Molecule `Cc1cccc2nc(N3CCN(CCn4ccnc4)CC3)c3cccn3c12` has a Ki ([6]; read-out: Ki) of 17.8 nM.

For `Fc1ccc2c(c1)nc(N1CCN(Cc3ccccc3)CC1)c1cccn12`, the Ki [6] was 13 nM.

Work on `Fc1ccc2c(c1)nc(N1CCN(CCn3ccnc3)CC1)c1cccn12` yielded a Ki ([6]; read-out: Ki) of 22.2 nM.

For `Cc1cccc2nc(N3CCN(Cc4ccccc4)CC3)c3cccn3c12`, the Ki [6] was 8.8 nM.

Work on `Fc1ccc2c(c1)nc(N1CCN(CCc3cnc[nH]3)CC1)c1cccn12` yielded a Ki ([6]; read-out: Ki) of 330 nM.
